Converted amounts (≈) assume the structure as drawn.
Experiments:
[1] = test system: Staphylococcus aureus; assay: Antibacterial activity against methicillin-resistant Staphylococcus aureus assessed as bacterial growth inhibition in presence of 2-(4-(3-(2-aminothiazol-4-yl)-1-ethyl-6-fluoro-4-oxo-1,4-dihydroquinolin-7-yl)piperazin-1-yl)acetonitrile by CLSI protocol based two fold serial dilution method; assay type: functional
Procedure, shortened: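 Checkerboard-type pairing, with each agent tested alone and combined by CLSI two-fold serial dilution. MICs are from three independent experiments. FIC index = (MIC of A combined/MIC of A alone) + (MIC of B combined/MIC of B alone). An index ≤1 is read as synergistic and 1–2 as additive.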

[2] = test system: Staphylococcus aureus; assay: Antibacterial activity against Staphylococcus aureus assessed as inhibition of bacterial growth after 24 hrs by CLSI protocol based two fold serial dilution method; assay type: functional
Procedure, shortened: (§1)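 Two-fold serial broth dilution in 96-well plates following CLSI; MIC (mM) taken as the lowest concentration giving complete growth inhibition; MIC values from three independent experiments.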

[3] = test system: Klebsiella pneumoniae; assay: Antibacterial activity against Klebsiella pneumoniae assessed as bacterial growth inhibition in presence of 2-(4-(3-(2-aminothiazol-4-yl)-1-ethyl-6-fluoro-4-oxo-1,4-dihydroquinolin-7-yl)piperazin-1-yl)acetonitrile by CLSI protocol based two fold serial dilution method; assay type: functional; procedure, shortened: as §1
[4] = test system: Staphylococcus aureus; assay: Antibacterial activity against Staphylococcus aureus assessed as bacterial growth inhibition in presence of 2-(4-(3-(2-aminothiazol-4-yl)-1-ethyl-6-fluoro-4-oxo-1,4-dihydroquinolin-7-yl)piperazin-1-yl)acetonitrile by CLSI protocol based two fold serial dilution method; assay type: functional
[5] = test system: Klebsiella pneumoniae; assay: Potentiation of 2-(4-(3-(2-aminothiazol-4-yl)-1-ethyl-6-fluoro-4-oxo-1,4-dihydroquinolin-7-yl)piperazin-1-yl)acetonitrile-induced antibacterial activity against Klebsiella pneumoniae assessed as fold reduction in 2-(4-(3-(2-aminothiazol-4-yl)-1-ethyl-6-fluoro-4-oxo-1,4-dihydroquinolin-7-yl)piperazin-1-yl)acetonitrile MIC by CLSI protocol based two fold serial dilution method; assay type: functional
[6] = test system: Klebsiella pneumoniae; assay: Antibacterial activity against Klebsiella pneumoniae assessed as inhibition of bacterial growth after 24 hrs by CLSI protocol based two fold serial dilution method; assay type: functional; procedure, shortened: as §1
[7] = test system: Escherichia coli; assay: Antibacterial activity against Escherichia coli assessed as bacterial growth inhibition in presence of 2-(4-(3-(2-aminothiazol-4-yl)-1-ethyl-6-fluoro-4-oxo-1,4-dihydroquinolin-7-yl)piperazin-1-yl)acetonitrile by CLSI protocol based two fold serial dilution method; assay type: functional; procedure, shortened: as §1
[8] = test system: Escherichia coli; assay: Antibacterial activity against Escherichia coli assessed as inhibition of bacterial growth after 24 hrs by CLSI protocol based two fold serial dilution method; assay type: functional; procedure, shortened: as §1
[9] = test system: Staphylococcus aureus; assay: Antibacterial activity against methicillin-resistant Staphylococcus aureus N315 assessed as inhibition of bacterial growth after 24 hrs by CLSI protocol based two fold serial dilution method; assay type: functional
[10] = test system: Staphylococcus aureus; assay: Antibacterial activity against Staphylococcus aureus ATCC 29213 assessed as inhibition of bacterial growth after 24 hrs by CLSI protocol based two fold serial dilution method; assay type: functional
[11] = test system: Pseudomonas aeruginosa; assay: Antibacterial activity against Pseudomonas aeruginosa assessed as inhibition of bacterial growth after 24 hrs by CLSI protocol based two fold serial dilution method; assay type: functional; procedure, shortened: as §1
[12] = test system: Candida albicans; assay: Antifungal activity against Candida albicans assessed as inhibition of fungal growth after 24 hrs by CLSI protocol based two fold serial dilution method; assay type: functional; procedure, shortened: as §1
[13] = test system: Pseudomonas aeruginosa; assay: Antibacterial activity against Pseudomonas aeruginosa ATCC 27853 assessed as inhibition of bacterial growth after 24 hrs by CLSI protocol based two fold serial dilution method; assay type: functional; procedure, shortened: as §1
[14] = test system: Acinetobacter baumannii; assay: Antibacterial activity against Acinetobacter baumannii assessed as inhibition of bacterial growth after 24 hrs by CLSI protocol based two fold serial dilution method; assay type: functional; procedure, shortened: as §1
[15] = test system: Candida albicans; assay: Antifungal activity against Candida albicans ATCC 90023 assessed as inhibition of fungal growth after 24 hrs by CLSI protocol based two fold serial dilution method; assay type: functional; procedure, shortened: as §1
[16] = test system: Escherichia coli; assay: Antibacterial activity against Escherichia coli ATCC 25922 assessed as inhibition of bacterial growth after 24 hrs by CLSI protocol based two fold serial dilution method; assay type: functional; procedure, shortened: as §1
[17] = test system: Enterococcus faecalis; assay: Antibacterial activity against Enterococcus faecalis assessed as inhibition of bacterial growth after 24 hrs by CLSI protocol based two fold serial dilution method; assay type: functional; procedure, shortened: as §1
[18] = test system: Candida parapsilosis; assay: Antifungal activity against Candida parapsilosis ATCC 22019 assessed as inhibition of fungal growth after 24 hrs by CLSI protocol based two fold serial dilution method; assay type: functional; details: Lodderomyces parapsilosis; procedure, shortened: as §1
[19] = test system: Aspergillus fumigatus; assay: Antifungal activity against Aspergillus fumigatus assessed as inhibition of fungal growth after 24 hrs by CLSI protocol based two fold serial dilution method; assay type: functional; procedure, shortened: as §1
[20] = test system: Staphylococcus aureus; assay: Antibacterial activity against Staphylococcus aureus ATCC 25923 assessed as inhibition of bacterial growth after 24 hrs by CLSI protocol based two fold serial dilution method; assay type: functional; procedure, shortened: as §1
[21] = test system: Candida tropicalis; assay: Antifungal activity against Candida tropicalis assessed as inhibition of fungal growth after 24 hrs by CLSI protocol based two fold serial dilution method; assay type: functional; procedure, shortened: as §1
[22] = Inhibition of Saccharomyces cerevisiae CGMCC 2.145 chitin synthase using GlcNAc and UDP-GlcNAc as substrate incubated for 60 mins by microplate reader analysis
Procedure, shortened: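 Chitin synthase IC50 determined from concentration–inhibition curves.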

[23] = test system: Saccharomyces cerevisiae; assay: Inhibition of Saccharomyces cerevisiae CGMCC 2.145 chitin synthase at 300 ug/ml using GlcNAc and UDP-GlcNAc as substrate incubated for 60 mins by microplate reader analysis relative to control; details: dose 300.0 µg/ml
Procedure, shortened: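 Chitin synthase inhibition ratio measured at 300 µg/mL test compound, relative to untreated control.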

| SMILES | MIC [2] | MIC [6] | MIC [8] | MIC [9] | MIC [10] | MIC [11] | MIC [12] | MIC [13] | MIC [14] | MIC [15] | MIC [16] | MIC [17] | MIC [18] | MIC [19] | MIC [20] | MIC [21] | also measured |
| --- | --- | --- | --- | --- | --- | --- | --- | --- | --- | --- | --- | --- | --- | --- | --- | --- | --- |
| CC(=O)OCC1=C(C(=O)O)N2C(=O)[C@@H](NC(=O)CS/C(=N/C(C)C)NC(C)C)[C@H]2SC1 | 34 µM (≈ 16.1 µg/mL) | 4 µM (≈ 1.89 µg/mL) | 17 µM (≈ 8.03 µg/mL) | 4 µM (≈ 1.89 µg/mL) |  |  |  |  |  |  |  |  |  |  |  |  | MIC [1]: 2 µM; MIC [3]: 2 µM; MIC [4]: 4 µM; fold change (FC) [5]: 5; MIC [7]: 8 µM |
| CCCCCCCCCCN1CCN(c2cc3c(cc2F)c(=O)c(-c2csc(N)n2)cn3CC)CC1 | 499 µM (≈ 256 µg/mL) | 499 µM (≈ 256 µg/mL) | 499 µM (≈ 256 µg/mL) | 997 µM (≈ 512 µg/mL) | 997 µM (≈ 512 µg/mL) | 499 µM (≈ 256 µg/mL) | 997 µM (≈ 512 µg/mL) | 249 µM (≈ 128 µg/mL) | 249 µM (≈ 128 µg/mL) | 997 µM (≈ 512 µg/mL) | 499 µM (≈ 256 µg/mL) | 499 µM (≈ 256 µg/mL) | 249 µM (≈ 128 µg/mL) | 125 µM (≈ 64.2 µg/mL) | 499 µM (≈ 256 µg/mL) | 499 µM (≈ 256 µg/mL) |  |
| CCCCCCCCN1CCN(c2cc3c(cc2F)c(=O)c(-c2csc(N)n2)cn3CC)CC1 | 264 µM (≈ 128 µg/mL) | 264 µM (≈ 128 µg/mL) | 264 µM (≈ 128 µg/mL) | 528 µM (≈ 256 µg/mL) | 528 µM (≈ 256 µg/mL) | 264 µM (≈ 128 µg/mL) | 1060 µM (≈ 512 µg/mL) | 264 µM (≈ 128 µg/mL) | 528 µM (≈ 256 µg/mL) | 1060 µM (≈ 512 µg/mL) | 1060 µM (≈ 512 µg/mL) | 528 µM (≈ 256 µg/mL) | 264 µM (≈ 128 µg/mL) | 16 µM (≈ 7.77 µg/mL) | 264 µM (≈ 128 µg/mL) | 264 µM (≈ 128 µg/mL) |  |
| CCn1cc(-c2csc(N)n2)c(=O)c2cc(F)c(N3CCN(Cc4ccc(Cl)cc4)CC3)cc21 | 64 µM (≈ 31.9 µg/mL) | 129 µM (≈ 64.2 µg/mL) | 32 µM (≈ 15.9 µg/mL) | 16 µM (≈ 7.97 µg/mL) | 64 µM (≈ 31.9 µg/mL) | 257 µM (≈ 128 µg/mL) | 32 µM (≈ 15.9 µg/mL) | 32 µM (≈ 15.9 µg/mL) | 32 µM (≈ 15.9 µg/mL) | 64 µM (≈ 31.9 µg/mL) | 32 µM (≈ 15.9 µg/mL) | 16 µM (≈ 7.97 µg/mL) | 16 µM (≈ 7.97 µg/mL) | 515 µM (≈ 256 µg/mL) | 16 µM (≈ 7.97 µg/mL) | 32 µM (≈ 15.9 µg/mL) | IC50 [22]: 320 µM; inhibition [23]: 56.2% |
| CCn1cc(-c2csc(N)n2)c(=O)c2cc(F)c(N3CCNCC3)cc21 | 86 µM (≈ 32.1 µg/mL) | 171 µM (≈ 63.9 µg/mL) | 171 µM (≈ 63.9 µg/mL) | 171 µM (≈ 63.9 µg/mL) | 343 µM (≈ 128 µg/mL) | 21 µM (≈ 7.84 µg/mL) | 171 µM (≈ 63.9 µg/mL) | 343 µM (≈ 128 µg/mL) | 343 µM (≈ 128 µg/mL) | 171 µM (≈ 63.9 µg/mL) | 343 µM (≈ 128 µg/mL) | 171 µM (≈ 63.9 µg/mL) | 343 µM (≈ 128 µg/mL) | 343 µM (≈ 128 µg/mL) | 171 µM (≈ 63.9 µg/mL) | 685 µM (≈ 256 µg/mL) |  |
| CCCN1CCN(c2cc3c(cc2F)c(=O)c(-c2csc(N)n2)cn3CC)CC1 | 308 µM (≈ 128 µg/mL) | 154 µM (≈ 64 µg/mL) | 308 µM (≈ 128 µg/mL) | 308 µM (≈ 128 µg/mL) | 617 µM (≈ 256 µg/mL) | 617 µM (≈ 256 µg/mL) | 308 µM (≈ 128 µg/mL) | 154 µM (≈ 64 µg/mL) | 154 µM (≈ 64 µg/mL) | 308 µM (≈ 128 µg/mL) | 308 µM (≈ 128 µg/mL) | 154 µM (≈ 64 µg/mL) | 308 µM (≈ 128 µg/mL) | 154 µM (≈ 64 µg/mL) | 154 µM (≈ 64 µg/mL) | 308 µM (≈ 128 µg/mL) |  |
| C=CCN1CCN(c2cc3c(cc2F)c(=O)c(-c2csc(N)n2)cn3CC)CC1 | 155 µM (≈ 64.1 µg/mL) | 77 µM (≈ 31.8 µg/mL) | 77 µM (≈ 31.8 µg/mL) | 78 µM (≈ 32.3 µg/mL) | 39 µM (≈ 16.1 µg/mL) | 155 µM (≈ 64.1 µg/mL) | 77 µM (≈ 31.8 µg/mL) | 155 µM (≈ 64.1 µg/mL) | 77 µM (≈ 31.8 µg/mL) | 77 µM (≈ 31.8 µg/mL) | 155 µM (≈ 64.1 µg/mL) | 155 µM (≈ 64.1 µg/mL) | 155 µM (≈ 64.1 µg/mL) | 77 µM (≈ 31.8 µg/mL) | 19 µM (≈ 7.86 µg/mL) | 155 µM (≈ 64.1 µg/mL) |  |

From ChEMBL document CHEMBL4665627 (Eur J Med Chem, 2019)
